Laboratory results published in PMC6172068 (Cancer Science, 2018).

Tests used:
[1] = tested on: relapsed/refractory (R/R) acute myeloid leukemia (AML); test: Antileukemic activity; assay type: in vivo, Japanese patients
In short: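 Adults (≥18 years) with relapsed/refractory AML took an oral test compound once daily in escalating cohorts (20–300 mg/d). Cycle 0 was a single dose with 2-day observation, followed by 28-day cycles. Marrow aspirates or biopsies were taken at screening, Cycle 1 Day 28, Day 1 of later cycles and end of treatment. CR, CRp and CRi followed International Working Group criteria. The full analysis set was used.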

[2] = tested on: relapsed/refractory (R/R) AML; details: cited from earlier work
FLT3 = details: preclinical studies; cited from earlier work
AXL = details: preclinical studies; cited from earlier work
[3] = tested on: leukocyte receptor tyrosine kinase; details: preclinical studies; cited from earlier work
[4] = tested on: FLT3 receptors expressing FLT3-ITD; details: leukemic cells; cited from earlier work
[5] = tested on: FLT3 receptors expressing FLT3-TKD D835 mutations; details: leukemic cells; cited from earlier work
[6] = tested on: FLT3 receptors expressing F691 gatekeeper mutations; details: leukemic cells; cited from earlier work
c-Kit = details: cited from earlier work
[7] = FLT3 mutation-negative patients, Total (n = 11)
[8] = FLT3 mutation-positive patients, 20 mg (n = 1)
[9] = FLT3 mutation-positive patients, 40 mg (n = 1)
[10] = FLT3 mutation-positive patients, 80 mg (n = 1)
[11] = FLT3 mutation-positive patients, 200 mg (n = 2)
[12] = patients with mutated FLT3 (n = 5), 1 patient
[13] = patients with wild-type FLT3 (n = 11), 1 patient

CCc1nc(C(N)=O)c(Nc2ccc(N3CCC(N4CCN(C)CC4)CC3)c(OC)c2)nc1NC1CCOCC1 [gilteritinib]
CR ([1]; All patients, 20 mg (n = 1)): 0 n (%, [95% CI])
CRc (CR plus CRp plus CRi) ([1]; All patients, 20 mg (n = 1)): 1 (100 [2.5, 100]) n (%, [95% CI])
CRi ([1]; All patients, 20 mg (n = 1)): 1 (100 [2.5, 100]) n (%, [95% CI])
CRp ([1]; All patients, 20 mg (n = 1)): 0 n (%, [95% CI])
ORR (CRc plus PR) ([1]; All patients, 20 mg (n = 1)): 1 (100 [2.5, 100]) n (%, [95% CI])
PR ([1]; All patients, 20 mg (n = 1)): 0 n (%, [95% CI])
CR ([1]; All patients, 40 mg (n = 3)): 0 n (%, [95% CI])
CRc (CR plus CRp plus CRi) ([1]; All patients, 40 mg (n = 3)): 0 n (%, [95% CI])
CRi ([1]; All patients, 40 mg (n = 3)): 0 n (%, [95% CI])
CRp ([1]; All patients, 40 mg (n = 3)): 0 n (%, [95% CI])
CR ([1]; All patients, 80 mg (n = 4)): 1 (25 [0.6, 80.6]) n (%, [95% CI])
CRc (CR plus CRp plus CRi) ([1]; All patients, 80 mg (n = 4)): 1 (25 [0.6, 80.6]) n (%, [95% CI])
CRi ([1]; All patients, 80 mg (n = 4)): 0 n (%, [95% CI])
CRp ([1]; All patients, 80 mg (n = 4)): 0 n (%, [95% CI])
ORR (CRc plus PR) ([1]; All patients, 80 mg (n = 4)): 2 (50 [6.8, 93.2]) n (%, [95% CI])
PR ([1]; All patients, 80 mg (n = 4)): 1 (25 [0.6, 80.6]) n (%, [95% CI])
CR ([1]; All patients, 120 mg (n = 2)): 0 n (%, [95% CI])
CRc (CR plus CRp plus CRi) ([1]; All patients, 120 mg (n = 2)): 1 (50 [1.3, 98.7]) n (%, [95% CI])
CRi ([1]; All patients, 120 mg (n = 2)): 1 (50 [1.3, 98.7]) n (%, [95% CI])
CRp ([1]; All patients, 120 mg (n = 2)): 0 n (%, [95% CI])
ORR (CRc plus PR) ([1]; All patients, 120 mg (n = 2)): 1 (50 [1.3, 98.7]) n (%, [95% CI])
PR ([1]; All patients, 120 mg (n = 2)): 0 n (%, [95% CI])
CR ([1]; All patients, 200 mg (n = 7)): 0 n (%, [95% CI])
CRc (CR plus CRp plus CRi) ([1]; All patients, 200 mg (n = 7)): 4 (57.1 [18.4, 90.1]) n (%, [95% CI])
CRi ([1]; All patients, 200 mg (n = 7)): 1 (14.3 [0.4, 57.9]) n (%, [95% CI])
CRp ([1]; All patients, 200 mg (n = 7)): 3 (42.9 [9.9, 81.6]) n (%, [95% CI])
ORR (CRc plus PR) ([1]; All patients, 200 mg (n = 7)): 4 (57.1 [18.4, 90.1]) n (%, [95% CI])
PR ([1]; All patients, 200 mg (n = 7)): 0 n (%, [95% CI])
CR ([1]; All patients, 300 mg (n = 2)): 0 n (%, [95% CI])
CRc (CR plus CRp plus CRi) ([1]; All patients, 300 mg (n = 2)): 0 n (%, [95% CI])
CRi ([1]; All patients, 300 mg (n = 2)): 0 n (%, [95% CI])
CRp ([1]; All patients, 300 mg (n = 2)): 0 n (%, [95% CI])
ORR (CRc plus PR) ([1]; All patients, 300 mg (n = 2)): 0 n (%, [95% CI])
PR ([1]; All patients, 300 mg (n = 2)): 0 n (%, [95% CI])
CRc ([1]; FAS, all doses, 7 of 19 patients, 95% CI: 16.3, 61.6): 36.8%
ORR ([1]; FAS, all doses, n = 9/19, 95% CI: 24.4, 71.1): 47.4%
Median duration of CRc ([1]; FAS, 95% CI: 28.0, 116.0): 86.5 days
Median duration of remission ([1]; FAS, 95% CI: 28.0, 139.0): 113.5 days
CR [1, 7]: 1 (9.1 [0.2, 41.3]) n (%, [95% CI])
CRc (CR plus CRp plus CRi) [1, 7]: 3 (27.3 [6.0, 61.0]) n (%, [95% CI])
CRi [1, 7]: 0 n (%, [95% CI])
CRp [1, 7]: 2 (18.2 [2.3, 51.8]) n (%, [95% CI])
ORR (CRc plus PR) [1, 7]: 4 (36.4 [10.9, 69.2]) n (%, [95% CI])
PR [1, 7]: 1 (9.1 [0.2, 41.3]) n (%, [95% CI])
CRc ([1]; FLT3 mutation-positive patients (n = 5), 95% CI: 14.7, 94.7): 60%
ORR ([1]; FLT3 mutation-positive patients (n = 5), 95% CI: 28.4, 99.5): 80%
CR [1, 8]: 0 n (%, [95% CI])
CRc (CR plus CRp plus CRi) [1, 8]: 1 (100 [2.5, 100]) n (%, [95% CI])
CRi [1, 8]: 1 (100 [2.5, 100]) n (%, [95% CI])
CRp [1, 8]: 0 n (%, [95% CI])
ORR (CRc plus PR) [1, 8]: 1 (100 [2.5, 100]) n (%, [95% CI])
PR [1, 8]: 0 n (%, [95% CI])
CR [1, 9]: 0 n (%, [95% CI])
CRc (CR plus CRp plus CRi) [1, 9]: 0 n (%, [95% CI])
CRi [1, 9]: 0 n (%, [95% CI])
CRp [1, 9]: 0 n (%, [95% CI])
ORR (CRc plus PR) [1, 9]: 0 n (%, [95% CI])
PR [1, 9]: 0 n (%, [95% CI])
CR [1, 10]: 0 n (%, [95% CI])
CRc (CR plus CRp plus CRi) [1, 10]: 0 n (%, [95% CI])
CRi [1, 10]: 0 n (%, [95% CI])
CRp [1, 10]: 0 n (%, [95% CI])
ORR (CRc plus PR) [1, 10]: 1 (100 [2.5, 100]) n (%, [95% CI])
PR [1, 10]: 1 (100 [2.5, 100]) n (%, [95% CI])
CR [1, 11]: 0 n (%, [95% CI])
CRc (CR plus CRp plus CRi) [1, 11]: 2 (100 [15.8, 100]) n (%, [95% CI])
CRi [1, 11]: 1 (50 [1.3, 98.7]) n (%, [95% CI])
CRp [1, 11]: 1 (50 [1.3, 98.7]) n (%, [95% CI])
ORR (CRc plus PR) [1, 11]: 2 (100 [15.8, 100]) n (%, [95% CI])
PR [1, 11]: 0 n (%, [95% CI])
Median duration of CRc ([1]; FLT3 mutation-positive patients, 95% CI: 30.0, 116.0): 63.0 days
Median duration of remission ([1]; FLT3 mutation-positive patients, 95% CI: 30.0, not evaluable): 89.5 days
CR with incomplete platelet recovery [1, 12]: 20%
partial remission (PR) [1, 12]: 20%
CR with incomplete hematologic recovery ([1]; patients with mutated FLT3 (n = 5), 2 patients): 40%
CR [1, 13]: 9.1%
PR [1, 13]: 9.1%
CR with incomplete platelet recovery ([1]; patients with wild-type FLT3 (n = 11), 2 patients): 18.2%
CRc ([1]; patients without FLT3 mutations (n = 11), 95% CI: 6.0, 61.0): 27.3%
ORR ([1]; patients without FLT3 mutations (n = 11), 95% CI: 10.9, 69.2): 36.4%
Median duration of CRc ([1]; patients without FLT3 mutations, 95% CI: 28.0, 111.0): 69.5 days
Median duration of remission ([1]; patients without FLT3 mutations, 95% CI: 28.0, 127.0): 111.0 days
median OS duration ([2]; doses ≥80 mg/d): 31 weeks
overall response rate (ORR) ([2]; doses ≥80 mg/d): 52%
maximum tolerated dose (MTD) ([2]; once-daily oral, R/R AML, USA, Germany and Italy): 300 mg/day
inhibition of FLT3 (FLT3): robust inhibitor
inhibition of AXL (AXL): robust inhibitor
inhibition of leukocyte receptor tyrosine kinase [3]: robust inhibitor
inhibition of FLT3 receptors expressing FLT3-ITD [4]: strongly inhibited
inhibition of FLT3 receptors expressing FLT3-TKD D835 mutations [5]: strongly inhibited
inhibition of FLT3 receptors expressing F691 gatekeeper mutations [6]: weak inhibitor
inhibitory effect on c-Kit (c-Kit): minimal inhibitory effect
